Here are results for five compounds from ChEMBL document CHEMBL1938301, “Cyclohexane 1,3-diones and their inhibition of mutant SOD1-dependent protein aggregation and toxicity in PC12 cells” (Bioorg Med Chem, 2012).

For series [1], the system named is PC-12. In words: (§1) Inhibition of SOD1 G93A mutant protein aggregation-mediated cytotoxicity in rat PC12 cells expressing yellow fluorescent protein assessed as increase in cell viability. Type of series: cell-based.
For series [2], the system named is HEK293. In words: Cytoprotective activity against MG132-induced cytotoxicity in human HEK293 cells assessed as cell viability at 100 uM pre-treated for 24 hrs before MG132-induction measured after 48 hrs by Calcein-AM-based fluorimetry. Type of series: functional.
The test system of series [3] is PC-12. In words: Cytoprotective activity against MG132-induced cytotoxicity in rat PC12 cells assessed as cell viability at 100 uM pre-treated for 24 hrs before MG132-induction measured after 48 hrs by Calcein-AM-based fluorimetry. Type of series: functional.
Series [4] relates to Cerebral cortex neuron. In words: Cytoprotective activity against MG132-induced cytotoxicity in rat primary cortical neurons cells assessed as cell viability at 100 uM pre-treated for 24 hrs before MG132-induction measured after 48 hrs by Calcein-AM-based fluorimetry. Type of series: functional. In outline:
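Neurons from E18 rat cortex (Sprague-Dawley or Fischer 344), papain-dissociated, plated at 20,000 cells/well on poly-D-lysine, cultured 5 days in Neurobasal/B27 (~90% neurons). Six-point series from 100 μM top in roughly one-third steps, 24 h pre-incubation, then MG132 100 nM final. Viability read 48 h later by Calcein-AM (1 μM, 20 min, RT) fluorescence. Active if ≥5 SD above MG132 controls.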

Series [5] concerns HeLa. In words: Cytoprotective activity against MG132-induced cytotoxicity in human HeLa cells assessed as cell viability at 100 uM pre-treated for 24 hrs before MG132-induction measured after 48 hrs by Calcein-AM-based fluorimetry. Type of series: functional.
The subject of series [6] is SH-SY5Y. In words: Cytoprotective activity against MG132-induced cytotoxicity in human SH-SY5Y cells assessed as cell viability at 100 uM pre-treated for 24 hrs before MG132-induction measured after 48 hrs by Calcein-AM-based fluorimetry. Type of series: functional.
Series [7] concerns PC-12. In words: Inhibition of SOD1 G93A mutant protein aggregation-mediated cytotoxicity in rat PC12 cells expressing yellow fluorescent protein assessed as increase in cell viability relative to radicicol. Type of series: cell-based. Set-up: concentration or dose not given beside the values. In outline: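 PC12 cells expressing G93A SOD1-YFP; MG132 proteasome inhibition induces cytotoxic mutant SOD1 aggregates. Cell survival measured as protection read-out; efficacy expressed relative to radicicol positive control.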

Series [8] relates to Liver microsomes. In words: Half life in human liver microsomes at 5 uM by LC-MS/MS analysis. Type of series: ADME, Microsome. A digest of the protocol: (§2)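 Incubation at 37 °C, in duplicate, with human or mouse liver microsomes (0.275 mg/mL protein) in 100 mM potassium phosphate pH 7.4 with 2 mM NADPH and 3 mM MgCl2. A minus-NADPH control was run. Samples were taken at 15 s and at 10, 20, 40 and 60 min, quenched in acidified acetonitrile with internal standard, and parent was quantified by LC-MS/MS. T1/2 = ln2/k from an exponential fit.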

Series [9] relates to Caco-2. In words: Apparent permeability from apical to basolateral side of human Caco2 cells at 50 uM after 2 hrs […]. Conditions: caco-2, 2 h. Type of series: ADME, cell-based. A digest of the protocol: (§3)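 Caco-2 monolayers on collagen-coated inserts, differentiated 3 weeks. The compound is dosed at 50 μM in HEPES/HBSS/glucose buffer, apical pH 6.5 and basolateral pH 7.4. For A→B, compound and 100 μM Lucifer yellow go apical. For B→A, compound goes basolateral with Lucifer yellow apical. Incubation is 2 h. Lucifer yellow fluorescence checks monolayer integrity (<1% transport). Papp = (dQ/dt)/(c0·A), in 10−6 cm/s.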
(Caco-2 monolayers are a common model of the intestinal barrier.)

A short description of series [10]: as §1. Conditions: PC-12. Type of series: cell-based.
Series [11] has as its system Caco-2. In words: Apparent permeability from basolateral to apical side of human Caco2 cells at 50 uM after 2 hrs […]. Type of series: ADME, cell-based. Conditions: caco-2, 2 h. In outline:
as §3

Series [12] has as its system Caco-2. In words: Efflux ratio of permeability from basolateral to apical over apical to basolateral side in human Caco2 cells at 50 uM after 2 hrs […]. Type of series: ADME, cell-based. Conditions: caco-2, 2 h. In outline: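 Caco-2 monolayers were grown for three weeks on collagen-coated inserts and fed every 2 days. The transport buffer was 10 mM HEPES with 1.98 g/L glucose in HBSS, pH 6.5 apical and pH 7.4 basolateral. Compound was added at 50 μM on the donor side, with 100 μM Lucifer yellow apically, for 2 h. Compound was quantified by LC-MS/MS; Lucifer yellow fluorescence checked monolayer integrity. Papp = (dQ/dt)/(c0·A); ratio taken as B→A over A→B.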

Series [13] relates to Liver. In words: Half life in mouse liver microsomes at 5 uM by LC-MS/MS analysis. Type of series: ADME, Microsome. In outline:
as §2
On the technique in general: Liver microsomes are a subcellular fraction often used to study metabolism.

In series [14] the test system is Plasma. In words: Half life in mouse plasma at 5 uM by LC-MS/MS analysis. Type of series: ADME, cell-free. A digest of the protocol:
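Mouse plasma incubation at 37 °C in duplicate alongside a PBS control, with warfarin and diltiazem as controls. Time points at 15 s and 10, 20, 40 and 60 min; samples precipitated with acetonitrile containing internal standard, then LC-MS/MS. Plasma/PBS response ratio gave % remaining, fitted first-order for half-life.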

Series [15] can be described thus: AUClast in Sprague-Dawley rat at 1 mg/kg, iv. Type of series: ADME, organism-based. To be noted: plasma. The arrangement: time 0 - last, dose 1 mg/kg, route intravenous.
Series [16] can be described thus: AUClast in Sprague-Dawley rat at 1 mg/kg, po. Set-up: time 0 - last, dose 1 mg/kg, route oral. Type of series: ADME, organism-based. To be noted: plasma.
Series [17] can be described thus: Solubility of the compound in phosphate buffer saline after 1 hrs by spectrophotometry. Type of series: physicochemical. To be noted: phosphate buffered saline. In outline:
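DMSO stocks at 100× final (threefold serial dilutions) diluted into PBS and held 1 h at room temperature. Precipitate checked visually and by absorbance at 450 nm. The solubility limit was taken as the highest concentration not cloudy and with absorbance not above background.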

The nature of series [18]: Clearance in Sprague-Dawley rat at 1 mg/kg, iv. Conditions: in vivo. Type of series: ADME, organism-based. The arrangement: dose 1 mg/kg, route intravenous.
Series [19] is described as follows: Cmax in Sprague-Dawley rat at 1 mg/kg, po. Type of series: ADME, organism-based. The arrangement: dose 1 mg/kg, route oral. To be noted: in vivo.
For series [20], the system named is Rattus norvegicus. In words: Dose normalised AUC in Sprague-Dawley rat at 1 mg/kg, po. Type of series: ADME, organism-based. The arrangement: dose 1 mg/kg, route oral. To be noted: in vivo.
Series [21] can be described thus: Toxicity in mouse administered as ip starting at 5 mg/kg and doubling the compound bid each day. Type of series: organism-based. The arrangement: dose 5 mg/kg, route intraperitoneal. To be noted: in vivo. A digest of the protocol:
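Maximum tolerated dose in mice by intraperitoneal injection. Dosing began at 5 mg/kg and was doubled b.i.d. each day, given once in the morning and once mid-afternoon.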

Series [22] concerns the target hERG (KCNH2) (Homo sapiens, UniProt Q12809). In words: Inhibition of human ERG expressed in HEK293 cells at 10 uM. Conditions: HEK293 cells expressing hERG. Type of series: cell-based. (Block of hERG is tested as a sign of cardiac risk.)
The nature of series [23]: Half life in Sprague-Dawley rat at 1 mg/kg, iv. Set-up: dose 1 mg/kg, route intravenous. Conditions: in vivo. Type of series: ADME, organism-based.
Series [24] is described as follows: Half life in Sprague-Dawley rat at 1 mg/kg, po. Type of series: ADME, organism-based. The arrangement: dose 1 mg/kg, route oral. Conditions: in vivo.
A short description of series [25]: in vivo. Conditions: Sprague-Dawley, rat, po, 1 mg/kg.
The nature of series [26]: Ratio of drug level in brain to plasma in mutant SOD1 G93A transgenic mouse at 50 mg/kg, ip after 4 hrs. Type of series: ADME, organism-based. Set-up: dose 50 mg/kg, route intraperitoneal. Conditions: read-out: BPR. In outline:
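Single i.p. bolus of 50 mg/kg in G93A SOD1 transgenic mice (18 animals). Blood and brain sampled at 0–24 h, snap-frozen in liquid nitrogen and stored at −80 °C. Brain and plasma concentrations were compared at 4 h, within the plasma plateau.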

Series [27] relates to Rattus norvegicus. In words: Dose normalised AUC in Sprague-Dawley rat at 1 mg/kg, iv. Type of series: ADME, organism-based. Set-up: dose 1 mg/kg, route intravenous. To be noted: in vivo.
Series [28] in a line: Oral bioavailability in Sprague-Dawley rat at 1 mg/kg. Type of series: ADME, organism-based. Conditions: in vivo.
The nature of series [29]: Volume of distribution at steady state in Sprague-Dawley rat at 1 mg/kg, iv. Type of series: ADME, organism-based. To be noted: in vivo, read-out: Vdss. Set-up: dose 1 mg/kg, route intravenous.

Structures are written as SMILES. The source made the active and inactive calls.

Chain of hERG (KCNH2) (Q12809 whole entry): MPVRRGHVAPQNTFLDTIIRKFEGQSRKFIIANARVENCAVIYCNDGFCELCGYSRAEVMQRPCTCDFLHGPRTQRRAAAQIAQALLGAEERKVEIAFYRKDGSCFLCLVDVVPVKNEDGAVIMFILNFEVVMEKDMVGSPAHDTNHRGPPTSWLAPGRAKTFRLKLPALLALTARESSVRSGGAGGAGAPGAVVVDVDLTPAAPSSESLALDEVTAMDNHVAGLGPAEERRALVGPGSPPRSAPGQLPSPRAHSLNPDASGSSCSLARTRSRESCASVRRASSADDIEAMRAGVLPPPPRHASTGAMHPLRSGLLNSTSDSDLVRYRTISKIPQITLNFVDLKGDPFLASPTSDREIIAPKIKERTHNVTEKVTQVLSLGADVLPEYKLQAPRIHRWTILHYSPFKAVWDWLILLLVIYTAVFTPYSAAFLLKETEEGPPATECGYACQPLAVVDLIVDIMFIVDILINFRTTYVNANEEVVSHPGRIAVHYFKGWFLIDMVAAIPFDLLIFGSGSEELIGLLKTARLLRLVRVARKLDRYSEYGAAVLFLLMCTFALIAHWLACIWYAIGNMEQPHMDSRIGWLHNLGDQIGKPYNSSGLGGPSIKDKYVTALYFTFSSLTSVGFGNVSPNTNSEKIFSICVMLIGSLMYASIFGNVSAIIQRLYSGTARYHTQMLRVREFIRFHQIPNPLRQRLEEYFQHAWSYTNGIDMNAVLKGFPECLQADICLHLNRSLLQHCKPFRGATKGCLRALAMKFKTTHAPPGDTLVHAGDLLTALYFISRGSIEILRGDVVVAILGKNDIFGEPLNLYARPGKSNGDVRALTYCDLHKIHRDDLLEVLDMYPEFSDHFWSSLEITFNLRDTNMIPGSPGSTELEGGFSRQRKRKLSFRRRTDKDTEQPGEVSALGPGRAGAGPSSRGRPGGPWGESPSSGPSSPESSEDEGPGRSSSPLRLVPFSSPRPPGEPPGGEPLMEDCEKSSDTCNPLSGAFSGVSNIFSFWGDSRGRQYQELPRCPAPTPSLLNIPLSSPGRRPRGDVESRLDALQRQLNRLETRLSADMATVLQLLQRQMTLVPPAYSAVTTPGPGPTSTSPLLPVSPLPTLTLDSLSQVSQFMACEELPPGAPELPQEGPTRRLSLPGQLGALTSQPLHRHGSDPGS

For the compound `C[C@@H]1C[C@H]2O[C@@H]2/C=C\C=C\C(=O)Cc2c(Cl)c(O)cc(O)c2C(=O)O1`, in series [1], the Efficacy turned out to be 85%.

In the case of `O=C1CC(=O)N(CCc2ccccc2)C(=O)N1CCc1ccccc1`, the outcome in [2], in series [3], in [4], in [5] and in [6] was Active. For the same compound, in [7], the Efficacy worked out at 100%.

Turning to `O=c1cc(COc2cc(Cl)cc(Cl)c2)[nH][nH]1`, the result in [2], in series [3], in series [4], in series [5] and in series [6] was Active.

For the compound `CC(Oc1cc(C(F)(F)F)cc(C(F)(F)F)c1)C1CC(=O)CC(=O)C1` (racemic), the values for the t1/2 in series [8], in series [13] and in series [14] were 1.18 h, 0.75 h and greater than 1 h, respectively. Also, the Papp was 24.8 cm'-6/s in series [9] and 3.1 cm'-6/s in series [11]. In [7], the Efficacy amounted to 100%. Moreover, the EC50 in series [10] worked out at 700 nM. Besides, the Ratio in series [12] is given as 0.1.

With `O=C1CC(=O)CC(c2cc(C(F)(F)F)cc(C(F)(F)F)c2)C1`, the AUC(0-t) in [15] came to 1980 ng·h/mL; in series [16] it was 1760 ng·h/mL. Also, the outcome in series [2], in series [4], in series [5] and in series [6] was inactive. Moreover, the outcome in [3] was Active. The t1/2 result in [8] and in series [13] was “>= 180 min” in each case. The Papp in series [9] worked out at 38 cm'-6/s; in [11], 5.7 cm'-6/s. Also, the solubility at 1 h in series [17] is no less than 500 µM. For the same compound, the clearance in [18] was 8.4 mL/min/kg. For the same compound, in series [19], the Cmax came out at 468 ng/mL. The AUC/dose stood at 1774 ng·h/mL in series [20] and 1996 ng·h/mL in [27]. Also, the MTD in series [21] was 80 mg/kg. This compound also came in with an inhibition at 10 µM in series [22] of 7.8%. In addition, the Efficacy in [7] turned out to be 100%. Besides, the EC50 in [10] was 700 nM. Further, the half-life was 3.7 h in [23] and 3.2 h in series [24]. The Tmax in series [25] stood at 0.5 h. In series [26], the Kp at 4 h was determined as 0.86. In series [28], this compound showed a bioavailability of 89%. For the same compound, the Vd in series [29] was 1.5 L/kg.

Broadly, the EC50 is the concentration that produces a half-maximal response. By AUC(0-t) is commonly meant exposure summed from dosing to a finite time, without extrapolation to infinity. Broadly, the solubility is how much of the substance goes into solution per volume. A word on the clearance: it is the rate of elimination divided by the concentration. By Cmax is commonly meant the highest concentration seen after dosing. What is called inhibition is how much of the control response was suppressed. By half-life is commonly meant the time in which the quantity being followed falls by half. Usually Tmax stands for the time from dosing to the highest level. One may read the bioavailability as the share of a dose that reaches the circulation, judged against a reference dose that is usually intravenous.
